Among all 65,000 compounds or so, about 1,400 (2.2%) were called active. This excerpt belongs to a sample that is enriched for actives. Values without a mark were called inactive.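 Rule for the calls: active = growth inhibition at or above a cutoff equal to the mean over every tested compound plus 3 SD (cut at about 60% in these data); inactive = the rest.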
Assay: growth inhibitors of E. coli tolC mutant, primary screen, strain BW25113 ΔtolC::kan, 384-well (AID 573)
Settings: OD615, active compounds read high, screened at 10 µM (by protocol)
In short: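 Signal: optical density read at 615 nm; Assay system: E. coli ΔtolC::kan strain BW25113; Times: 20 h incubation with compound, 37 °C; Dosing: 10 µM final, single dose.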

Row | Compound | growth inhibition
1 | CCOC(=O)c1sc(NC(=S)n2cc(C)cn2)c(C(=O)OCC)c1C | 23.8%
2 | O=C(CCCN1C(=O)CSc2ncccc21)N1CCN(c2cccc(C(F)(F)F)c2)CC1 | 17.9%
3 | Cc1ccc(C)c(S(=O)(=O)N2CC(=O)Nc3ccccc32)c1 | 17.8%
4 | CCOc1cc(C)c(Cl)cc1S(=O)(=O)n1nnc2ccccc21 | 63.4% (active)
5 | Cc1nc2nc(COc3ccccc3)[nH]n2c(=O)c1C | 11.6%
6 | COc1ccc(CCN(C)CCN2C(=O)c3ccccc3C2=O)cc1OC | -13.3%
7 | CC(=O)Nc1ccc(-c2nn3c(C)nnc3s2)cc1C | -9.56%
8 | COC(=O)CSc1nc(C2CC2)nc2ccccc12 | 15.2%
9 | CC(C)C(=O)N1c2ccccc2NC2=C(C(=O)CCC2)C1c1ccc(N(C)C)cc1 (stereo not drawn) | -4.93%
10 | CCCCCCn1c(CN2CCCC(C)C2)nc2c1c(=O)n(C)c(=O)n2C (stereo not drawn) | 60.7% (active)
11 | Cc1oc(-c2ccccc2F)nc1CS(=O)(=O)CC(=O)NCCCN(C)C1CCCCC1 | -1.97%
12 | CC1CCN(c2oc(-c3ccccc3F)nc2C#N)CC1 | 71.3% (active)
13 | O=C1CCCN1CCCNc1ncnc2c1[nH]c1ccccc12 | -26.6%
14 | COc1ccccc1N1CCN(C(=O)c2cc3c(-c4ccc(Cl)cc4)nn(C)c3s2)CC1 | 14.7%
15 | COc1ccc2nc(N3CCCC(O)C3)c(C#N)cc2c1 (stereo not drawn) | 5.39%
16 | COc1cccc(-c2nnc(NC(=O)c3ccc(S(=O)(=O)N(CC(C)C)CC(C)C)cc3)o2)c1 | 98.8% (active)
17 | COc1ccc(-c2csc(N3CCN(Cc4ccc5c(c4)OCO5)CC3)n2)cc1 | 5.4%
18 | CCOC(=O)c1c(CN2CCOCC2)n(-c2ccccc2)c2ccc(O)cc12 | 65.2% (active)
19 | COc1ccc(C2N=C(N)N=C(N)N2c2ccccc2)cc1OC (stereo not drawn) | 4.96%
20 | COc1cc(C2C(C(=O)c3ccc(C)o3)=C(O)C(=O)N2CCc2ccccc2)ccc1O (stereo not drawn) | 5.33%
21 | CCCCCCn1c(CN2CCCCC2)nc2c1c(=O)n(C)c(=O)n2C | -3.32%

Row | Compound | growth inhibition
22 | Cc1cc(NC(=O)CCC2COc3ccccc3O2)no1 (stereo not drawn) | 0.5%
23 | COc1ccc2c(c1)CCc1c(C(=O)Nc3c(C)n(C)n(-c4ccccc4)c3=O)noc1-2 | -4.64%
24 | COc1ccc(-c2n[nH]c(C)c2-c2ccc(OC)c(OC)c2)c(O)c1 | 38.4%
25 | c1ccc(CSc2nnc(-c3ccco3)c(-c3ccco3)n2)cc1 | 72.5% (active)
26 | CCCCCn1c(SCCC(C)C)nc2c1c(=O)[nH]c(=O)n2C | 64.3% (active)
27 | COC(=O)c1ccc(/C=N\n2c(C)nnc2C)cc1 | -9.6%
28 | COc1ccc(Nc2oc(-c3ccccc3Cl)nc2C#N)cc1 | 9.32%
29 | CCCCc1nc2ccccc2c(=O)n1NC(=O)c1c(O)c2cccc3c2n(c1=O)CC3 | 34.2%
30 | COC(=O)CSC1=C(C#N)C(c2ccccc2OC)C(C(=O)OC)C(=O)N1 (stereo not drawn) | -1.55%
31 | Cc1ccc(C)c(S(=O)(=O)n2cnc3ccccc32)c1 | 7.6%
32 | Cc1nc2c(-c3ccccc3)c(C)[nH]n2c(=O)c1Cl | 98% (active)
33 | CCCN(CCC)C(=O)C1c2ccccc2Oc2ccccc21 | 17.6%
34 | N#Cc1c(N)n(CCOC(=O)c2ccc(Cl)cc2)c2nc3ccccc3nc12 | 5%
35 | C=CCn1cnc2scc(-c3ccccc3)c2c1=O | 6.35%
36 | CC(=O)c1cnc(Nc2nc(C)c3cc(C)ccc3n2)nc1C | -6.16%
37 | COc1ccc(Cc2nnc(NS(=O)(=O)Cc3ccccc3)s2)cc1 | 5.52%
38 | CCS(=O)(=O)n1nc(-c2ccc(OC)cc2)nc1SC | 2.8%
39 | O=C(NCCCCO)C(F)(F)C(F)(F)C(F)(F)C(=O)NCCCCO | -11%
40 | COC(=O)c1ccc2c(c1)S(=O)(=O)NC(=NCCCN1CCOCC1)S2 | -18.4%
41 | CCOc1ccccc1Oc1cn[nH]c1-c1ccc(OC)cc1O | 98.2% (active)
42 | CCCC(C(=O)N1CCOCC1)N1C(=O)C2C3C=CC(C3)C2C1=O (stereo not drawn) | -13.1%

Row | Compound | growth inhibition
43 | COc1ccccc1NC(=O)c1ccc(C)s1 | 14.1%
44 | CCCOC(=O)C1=C(C)NC2=C(C(=O)C(C(=O)OC)C(C)C2)C1c1ccc(N(C)C)cc1 (stereo not drawn) | 16%
45 | CC1=CC(C)(C)N(C(=O)CSc2nccn2C)c2cc(C)ccc21 | 5.87%
46 | CCN1CCCC1CNc1ncnc2c1[nH]c1ccc(F)cc12 (stereo not drawn) | 3.38%
47 | COc1ccccc1N1CCN(C(=O)c2c(-c3c(Cl)cccc3Cl)noc2C)CC1 | 23.5%
48 | CCOC(=O)c1nnn(-c2nonc2OC)c1-c1ccccc1 | 8.09%
49 | CCCc1nnc(NC(=O)CN2C(=O)c3ccccc3S2(=O)=O)s1 | -16.8%
50 | COc1ccc(CCNC(=O)c2cc3sccc3n2C)cc1OC | 7.67%
51 | COCCNc1nc(-n2nc(C)cc2C)nc2sc3c(c12)CCCC3 | 94.3% (active)
52 | CC(C)(CSc1nncn1/N=C/c1ccco1)NS(=O)(=O)c1ccc(Cl)cc1 | 15.6%
53 | Cn1c(=O)c2c(nc(SCCNS(=O)(=O)c3ccccc3)n2C)n(C)c1=O | 0.89%
54 | CCn1c(SCC(=O)Nc2nc3ccc(OC)cc3s2)nnc1-c1ccoc1C | 27.9%
55 | O/N=C1\CC2(Cc3nonc31)OCCO2 | -23.4%
56 | CCn1cc(C(=O)NCc2ccc3c(c2)OCO3)c2cc(OC)c(OC)cc2c1=O | -12.7%
57 | CC(C)OCCCNc1ncnc2c1[nH]c1ccc(F)cc12 | 96.2% (active)
58 | CCN(CC)S(=O)(=O)c1cccc(C(=O)Nc2ccccc2)c1 | 38.8%
59 | COC(=O)COc1ccc(S(=O)(=O)Nc2ccc(NC(C)=O)cc2)cc1 | -1.6%
60 | O=C(Nc1ccc(-c2nnc(-c3ccccc3)o2)cc1)c1ccc(Br)o1 | -0.33%
61 | COc1ccc(CCNC(=O)c2ccco2)cc1 | -4.03%
62 | Cc1nc(SCC(=O)Nc2cc(C)on2)c2c3c(sc2n1)CCCC3 | 12.3%
63 | O=c1oc2c(CN3CCCCC3)c(O)ccc2c2c1CCCCC2 | 2.35%

Reference: PubChem BioAssay AID573 (SRMLSC, 2007)
